Source: PubChem BioAssay (several laboratories)
RanGTP-Impb inh – disruptors of Ran-importin-beta complex formation – biochemical, FRET, CFP-Ran, YFP-importin-beta, homogeneous, primary screen | inhibition, % (concentration not given with the values) | cell-free CFP-Ran/YFP-importin-beta FRET ratio | hit rate 1.1% among 300,000;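 active means more than half of the replicate wells show a fall in the fluorescence ratio signal beyond about 16%, limit read from the data, passing the limit was not always enough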;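 further: 0% = DMSO wells and 100% = Ran loaded with GDP instead of GTP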
proKLK7 act – proKLK7 (human) activation, primary screen; purified proKLK7, EDANS-DABCYL substrate fluorescence; 100% is mature enzyme control, 0% vehicle; P49862; activation, % at 7 µM; hit rate 0.9% among 370,000;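 active means activation above the mean of all tested compounds plus 3 SD, computed per campaign excluding outliers beyond control limits, cut at about 13% in these data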
Runt-SMMHC FRET – Runt domain-CBFb-SMMHC interaction inhibition; Q01196+Q13951; Cerulean-Runt/Venus-CBFb-SMMHC FRET ratio 530/480, 1 h; inhibition, % at 20 µM; hit rate 0.74% among 220,000;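 active means mean inhibition across duplicate retests at 20 µM reaching about 50%, limit read from the data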;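 further: 0% = DMSO wells and 100% = wells with excess untagged CBFb-SMMHC; inhibitors lower the FRET ratio by blocking Runt binding to CBFb-SMMHC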
Target sequence (Q01196 whole entry, looked up, the tested form may be a part): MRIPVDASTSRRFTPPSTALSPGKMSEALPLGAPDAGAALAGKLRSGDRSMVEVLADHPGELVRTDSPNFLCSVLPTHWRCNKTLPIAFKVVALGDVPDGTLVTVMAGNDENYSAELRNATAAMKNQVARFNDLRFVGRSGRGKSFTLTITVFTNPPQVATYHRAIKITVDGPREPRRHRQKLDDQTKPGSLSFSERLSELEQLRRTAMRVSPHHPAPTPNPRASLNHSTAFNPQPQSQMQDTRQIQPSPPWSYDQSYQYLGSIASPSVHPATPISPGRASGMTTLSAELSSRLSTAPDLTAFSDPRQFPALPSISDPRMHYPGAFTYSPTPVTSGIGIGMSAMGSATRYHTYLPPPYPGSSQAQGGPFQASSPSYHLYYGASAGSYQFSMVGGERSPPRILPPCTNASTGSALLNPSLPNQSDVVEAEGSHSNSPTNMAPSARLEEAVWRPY
Target sequence (Q13951 whole entry, looked up, the tested form may be a part): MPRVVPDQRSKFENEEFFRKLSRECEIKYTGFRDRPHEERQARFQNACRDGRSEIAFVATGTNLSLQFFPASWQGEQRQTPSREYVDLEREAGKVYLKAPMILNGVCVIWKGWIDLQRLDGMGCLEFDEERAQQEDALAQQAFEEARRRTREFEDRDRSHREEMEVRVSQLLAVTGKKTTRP
Runt-CBFb FRET – blocks binding of human RUNX1 Runt domain to CBFb; Q01196+Q13951; Cerulean-Runt/Venus-CBFb FRET ratio 530/480, 1 h; inhibition, % at 20 µM; hit rate 0.46% among 220,000; AID 1496;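 active means inhibition over about 50% at 20 µM in the single-dose screen, limit read from the data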;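 further: 0% = DMSO wells and 100% = excess unlabeled CBFb competitor control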
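Buffer or medium: Tris pH 7.5 buffer with BSA. Assay system: Cerulean-labeled Runt domain protein. Amount: each fluorescent fusion protein 100 nM. Read-out basis: loss of energy transfer signal. Incubation: 1 h compound exposure, room temperature. Probe or stimulus: Venus-CBFb binding partner, 100 nM. Detection: FRET, excitation 422 nm, emission at 530 and 480 nm.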
MEX-5 binding – C. elegans MEX-5 TCR-2 RNA binding activity | Q9XUB2 | hit rate 0.38% among 300,000 | AID 1832 | MEX-5/FITC-TCR2 RNA binding, fluorescence polarization; hits give low values | activity score (negative = inhibition of binding), % at 10 µM;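 active means inhibition past about -25% in most replicates, and total fluorescence under double the plate's negative control median, limit read from the data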;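 further: 0% = DMSO and -100% = 5 µM competing unlabeled TCR2 RNA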
proKLK7 act conf – proKLK7 activation, confirmation | shares compounds with proKLK7 act | AID 686949 | purified proKLK7, EDANS-DABCYL substrate fluorescence; scaled: vehicle 0, mature enzyme 100 | activation, % at 7 µM | hit rate 68% among 3,200;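 active means activation, as change over the incubation, above the mean of all tested compounds plus 3 SD, cut at about 13% in these data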
EDANS interfere – fluorescence interference counter-screen for KLK7 activators. activation, % at 7 µM. EDANS-DABCYL substrate fluorescence interference, no enzyme, 4 h; solvent 0%, active enzyme control 100%. shares compounds with proKLK7 act. hit rate 80% among 3,200;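 active means activation above the all-compound mean plus 3 SD, ignoring values outside control-based bounds, cut at about 4.8% in these data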;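 further: value is the 4 h activation minus the activation read at time zero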
K7 EDANS ctr – counter-screen for kallikrein-7 activators: EDANS-DABCYL interference, dose response; shares compounds with proKLK7 act; EDANS-DABCYL peptide fluorescence interference, no enzyme; hit rate 20% among 250; EC50, µM; AID 720493;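 active means compounds that raise the fluorescence signal in this interference counterscreen, with EC50 at or below 10 µM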;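 further: intact quenched peptide substrate alone read at 355 nm excitation and 520 nm emission; signal is fluorescence gain from T0 to T4 after four hours at room temperature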
* marks the source's active call; other numbers are inactive results; i = inactive; ? = inconclusive; . = not tested or not shown. Only some compounds are listed: those with a hit (about 2.1% of all), similar ones and a draw of the others.

SMILES	RanGTP-Impb inh	proKLK7 act	Runt-SMMHC FRET	Runt-CBFb FRET	MEX-5 binding	proKLK7 act conf	EDANS interfere	others
C=CCN1C(=O)[C@@H](CC(=O)N2CCOCC2)[C@]2(C(=O)OCC)CCCCC/C=C/12	.	0	.	.	.	.	.
CCCCn1c(N)c(N(Cc2ccccc2OC)C(=O)C(C)Oc2ccc(Cl)cc2)c(=O)[nH]c1=O (centres undefined)	2	0	.	.	3	.	.
O=C(COC(=O)c1cc(Cl)ccc1O)NC(=O)NCc1ccccc1	.	5	.	.	.	.	.
Cc1cc(N2C(=O)C(=O)/C(=C(/O)c3ccccc3)C2c2cccs2)no1 (centres undefined)	1	0	7	9	0	.	.
COc1ccccc1NC1=C(C)C(=O)CC1	-2	0	3	0	-2	.	.
CC(C)OC(=O)CC(=O)CSc1nc2c(cc1C#N)CCCCCC2	-2	18*	78*	50	.	70*	77*
CC1CN(C(=O)CCC(=O)NCCCN2C(C)CCCC2C)c2ccccc2O1 (centres undefined)	2	-1	.	.	-1	.	.
COc1ccc(OC)c(/C=C/C(=O)N2C(=O)c3cccc(N)c3C2=O)c1	7	44*	79	-36	0	654*	689*
CN(C)CCCn1c(N)c(C#N)c2nc3ccccc3nc21	61*	121*	80*	9	-8	63*	72*
Cc1ccc(CNS(=O)(=O)c2cn(C)c(=O)n(C)c2=O)cc1	-5	0	.	.	-2	.	.
COc1ccc(OC(=O)c2cccc([N+](=O)[O-])c2)c(C(=O)/C=C/c2cccs2)c1	1	25*	2	2	0	20*	15*	K7 EDANS ctr=i
COc1ccc2nccc(C(N)=O)c2c1	1	13*	0	-1	1	26*	26*
C[C@@H]1CN([C@H](C)CO)C(=O)CCCn2nncc2CO[C@H]1CN(C)Cc1ccc2cccnc2c1	.	0	.	.	.	.	.
CCC1(C)Cc2ccccc2-c2nc(NCCCO)[nH]c(=O)c21 (centres undefined)	1	33*	-2	1	-1	-56	-58
CSCCC(NC(C)=O)C(=O)Oc1ccc2c3c(c(=O)oc2c1)CCCC3 (centres undefined)	.	53*	82*	38	.	61*	66*
CCCC1C2CN(C(C)=O)CC=C2C(C#N)=C(N)C1(C#N)C#N (centres undefined)	9	6	10	4	-1	.	.
COc1ccc(C)cc1NC(=O)CSc1nnc(-c2n[nH]c3c2CCC3)n1N	.	0	.	.	.	.	.
NC(=O)c1cccc2cc3ccccc3cc12	-1	53*	-1	2	-4	65*	72*
CCCNC(=O)C[C@H]1CC[C@H]2[C@@H](COc3ccc(NC(=O)c4cncs4)cc3C(=O)N2C)O1	.	0	.	.	.	.	.
CCN(CC)Cc1c(O)c(Cl)cc2c(C)cc(=O)oc12	13	53*	138*	76*	-2	73*	66*
Cc1c(C)c2c(OCC(=O)N3CCC(O)CC3)cc3c(c2oc1=O)CCC(C)(C)O3	-1	42*	.	.	-1	69*	73*
CC(=O)Oc1cc(OC(C)=O)c2c(C)cc(=O)oc2c1	?	50*	19	11	4	550*	534*
COCCNc1oc(-c2ccc(C)cc2)nc1C#N	11	3	-2	-2	0	.	.
COc1ccc(-c2cc(-c3ccccc3)n3ncnc3n2)cc1	-4	30*	3	-2	1	25*	-24
